Measurements: ChEMBL document CHEMBL3774372, “Design, physico-chemical properties and biological evaluation of some new N-[(phenoxy)alkyl]- and N-{2-[2-(phenoxy)ethoxy]ethyl}aminoalkanols as anticonvulsant agents” (Bioorg Med Chem, 2016)
Calls of active or inactive are those of the source.

Tests used:
[1] = system: Rattus norvegicus; assay: Anticonvulsant activity in rat assessed as protection against maximal electric shock-induced seizures at 30 mg/kg, po measured after 2 hrs; format: functional, organism-based
Procedure, shortened: (§1)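 Rats dosed ip or orally as 0.5% methylcellulose suspension; maximal electroshock at listed time. Protection = abolition of hindlimb tonic extension; 4 rats per group, scored protected/tested.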

[2] = system: Mus musculus; assay: Neurotoxicity in mouse at 30 mg/kg, ip after 4 hrs by rotarod test; format: toxicity, organism-based; conditions: in vivo
Procedure, shortened: (§2)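 Mice were dosed ip with compound suspended in 0.5% methylcellulose. Rotarod: a 1 in. knurled rod turning at 6 rpm. Neurotoxicity was scored as failure to stay on the rod for at least 1 min in each of three trials. Results are given as the number of animals affected out of the number tested.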

[3] = system: Mus musculus; assay: Anticonvulsant activity in mouse assessed as protection against maximal electric shock-induced seizures at 30 mg/kg, ip measured after 0.5 hrs; format: functional, organism-based
Procedure, shortened: (§3)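 Mice dosed ip with suspension in 0.5% methylcellulose; maximal electroshock applied at the listed time after dosing. Protection = abolition of hindlimb tonic extension component of seizure; reported as animals protected/animals tested.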

[4] = system: Mus musculus; assay: Anticonvulsant activity in mouse assessed as protection against subcutaneous pentylenetetrazol-induced seizures at 100 mg/kg, ip measured after 0.5 hrs; format: functional, organism-based
Procedure, shortened: (§4)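 Mice dosed ip as 0.5% methylcellulose suspension; pentylenetetrazole 85 mg/kg in 0.9% NaCl injected subcutaneously into posterior midline, animals watched at least 30 min. Protection = no threshold seizure (single clonic spasm episode lasting ≥5 s); scored protected/tested.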

[5] = system: Rattus norvegicus; assay: Neurotoxicity in rat at 30 mg/kg, po after […] by rotarod test; format: toxicity, organism-based; conditions: in vivo
[6] = system: Mus musculus; assay: Anticonvulsant activity in mouse assessed as protection against subcutaneous pentylenetetrazol-induced seizures at 30 mg/kg, ip measured after 4 hrs; format: functional, organism-based; procedure, shortened: as §4
[7] = system: Mus musculus; assay: Neurotoxicity in mouse at 100 mg/kg, ip after 4 hrs by rotarod test; format: toxicity, organism-based; conditions: in vivo; procedure, shortened: as §2
[8] = system: Mus musculus; assay: Neurotoxicity in mouse at 30 mg/kg, ip after 0.5 hrs by rotarod test; format: toxicity, organism-based; conditions: in vivo; procedure, shortened: as §2
[9] = system: Mus musculus; assay: Anticonvulsant activity in mouse assessed as protection against maximal electric shock-induced seizures at 100 mg/kg, ip measured after 0.5 hrs; format: functional, organism-based; procedure, shortened: as §3
[10] = system: Rattus norvegicus; assay: Neurotoxicity in rat at 30 mg/kg, po after 1 hr by rotarod test; format: toxicity, organism-based; conditions: in vivo
[11] = system: Rattus norvegicus; assay: Anticonvulsant activity in rat assessed as protection against maximal electric shock-induced seizures at 30 mg/kg, po measured after 0.5 hrs; format: functional, organism-based; procedure, shortened: as §1
[12] = system: Mus musculus; assay: Neurotoxicity in mouse at 300 mg/kg, ip after 0.5 hrs by rotarod test; format: toxicity, organism-based; conditions: in vivo; procedure, shortened: as §2
[13] = system: Rattus norvegicus; assay: Neurotoxicity in rat at 30 mg/kg, po after 2 hrs by rotarod test; format: toxicity, organism-based; conditions: in vivo
[14] = system: Mus musculus; assay: Anticonvulsant activity in mouse assessed as protection against maximal electric shock-induced seizures at 30 mg/kg, ip measured after 4 hrs; format: functional, organism-based; procedure, shortened: as §3
[15] = system: Mus musculus; assay: Anticonvulsant activity in mouse assessed as protection against maximal electric shock-induced seizures at 100 mg/kg, ip measured after 4 hrs; format: functional, organism-based; procedure, shortened: as §3
[16] = system: Mus musculus; assay: Anticonvulsant activity in mouse assessed as protection against subcutaneous pentylenetetrazol-induced seizures at 30 mg/kg, ip measured after 0.5 hrs; format: functional, organism-based; procedure, shortened: as §4
[17] = system: Rattus norvegicus; assay: Anticonvulsant activity in rat assessed as protection against maximal electric shock-induced seizures at 30 mg/kg, po measured after 1 hr; format: functional, organism-based; procedure, shortened: as §1
[18] = system: Rattus norvegicus; assay: Neurotoxicity in rat at 30 mg/kg, po after 4 hrs by rotarod test; format: toxicity, organism-based; conditions: in vivo
[19] = system: Rattus norvegicus; assay: Anticonvulsant activity in rat assessed as protection against maximal electric shock-induced seizures at 30 mg/kg, po measured after […]; format: functional, organism-based
[20] = system: Rattus norvegicus; assay: Neurotoxicity in rat at 30 mg/kg, po after 0.5 hrs by rotarod test; format: toxicity, organism-based; conditions: in vivo
[21] = system: Mus musculus; assay: Neurotoxicity in mouse at 100 mg/kg, ip after 0.5 hrs by rotarod test; format: toxicity, organism-based; conditions: in vivo; procedure, shortened: as §2
[22] = system: Mus musculus; assay: Anticonvulsant activity in mouse assessed as protection against subcutaneous pentylenetetrazol-induced seizures at 100 mg/kg, ip measured after 4 hrs; format: functional, organism-based; procedure, shortened: as §4
[23] = system: Mus musculus; assay: Anticonvulsant activity in mouse assessed as protection against maximal electric shock-induced seizures at 3 mg/kg, ip measured after 0.5 hrs; format: functional, organism-based; procedure, shortened: as §3
[24] = system: Rattus norvegicus; assay: Anticonvulsant activity in rat assessed as protection against maximal electric shock-induced seizures at 30 mg/kg, po measured after 4 hrs; format: functional, organism-based; procedure, shortened: as §1

Row | Structure (SMILES) | Activity [1] | Activity [2] | Activity [3] | Activity [4] | Activity [5] | Activity [6] | Activity [7] | Activity [8] | Activity [9] | Activity [10] | Activity [11] | Activity [12] | Activity [13] | Activity [14] | Activity [15] | Activity [16] | Activity [17] | Activity [18] | Activity [20] | Activity [21] | further results
1 | Cc1cc(C)c(OCCN[C@H]2CC[C@H](O)CC2)c(C)c1 | inactive | Non-toxic | inactive | inactive | Non-toxic | inactive | Non-toxic | Non-toxic | Active | Non-toxic | inactive | Toxic | Non-toxic | inactive | inactive | inactive | inactive | Non-toxic | Non-toxic | – | Activity [19]: inactive
2 | Cc1cc(C)c(OCCN[C@@H]2CCCC[C@H]2O)c(C)c1 (racemic) | inactive | Non-toxic | Active | – | Non-toxic | inactive | Non-toxic | Non-toxic | – | Non-toxic | inactive | Toxic | Non-toxic | inactive | inactive | inactive | inactive | Non-toxic | Non-toxic | Toxic | Activity [22]: inactive; Activity [23]: inactive
3 | Cc1cc(C)c(OCCNC(C)CO)c(C)c1 (stereo unspecified) | inactive | Non-toxic | inactive | inactive | Non-toxic | inactive | Non-toxic | Non-toxic | Active | Non-toxic | – | Toxic | Non-toxic | inactive | inactive | inactive | inactive | Non-toxic | Non-toxic | Toxic | Activity [22]: inactive; Activity [24]: inactive
